Laboratory results taken from ChEMBL document CHEMBL5104109, “The identification of highly efficacious functionalised tetrahydrocyclopenta[c]pyrroles as inhibitors of HBV viral replication through modulation of HBV capsid assembly” (RSC Med Chem, 2022).
≈ marks a conversion by molar mass, not a printed value.

Assays:
[1] = AUC (0-infinity) in CD-1 mouse at 10 mg/kg, po; assay type: ADME, organism-based; parameters: time infinity, dose 10 mg/kg, route po; conditions: in vivo
Procedure, shortened: (§1)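 Female CD-1 mice were dosed 2.0 mg/kg IV or 10 mg/kg PO in 40% PEG400/5% EtOH/55% water. Serial blood was taken at 5 min (IV), 15 min (PO), 30 min, and 2, 4, 8, 12 and 24 h into K2EDTA, and plasma was prepared. Plasma levels were measured by LC-MS/MS against spiked plasma standards of 0.5–8000 ng/mL. Parameters came from non-compartmental analysis.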

[2] = Cmax in CD-1 mouse at 10 mg/kg, po; assay type: ADME, organism-based; parameters: dose 10 mg/kg, route po; conditions: in vivo; procedure, shortened: as §1
[3] = Half life in CD-1 mouse at 10 mg/kg, po or 2 mg/kg, iv; assay type: ADME, organism-based; conditions: in vivo; procedure, shortened: as §1
[4] = tested on: Hepatitis B virus; test: Antiviral activity against HBV infected in NOD.CB17-Prkdc-scid/J hydrodynamic injection mouse model expressing HBV genotype D assessed as log reduction in HBV DNA at 30 mg/kg,po QD for 7 days by qPCR method relative to control; assay type: functional; conditions: time 7 day
Procedure, shortened: (§2)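 Six-week-old female NOD.CB17-Prkdcscid/J mice received an HBV plasmid by hydrodynamic tail-vein injection (1.6 mL within 5 s). Seven days after injection (day 0), oral gavage dosing began at 3, 10 or 30 mg/kg once or twice daily; controls received vehicle by gavage. Serum was taken on day 0 (predose) and day 7, and HBV DNA was measured in total extracted nucleic acid by qPCR.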

[5] = tested on: Hepatitis B virus; test: Antiviral activity against HBV infected in HepDE19 cells assessed as inhibition of HBV DNA; assay type: functional, organism-based
Procedure, shortened: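 HepDE19 cells (HepG2-derived, HBV genotype D ayw, Tet-off CMV) seeded at 50,000 cells/well with tetracycline 1 μg/mL overnight. Next day switched to tet-free medium for 4 h, then given compound from 10 μM in a ½-log 8-point series, in duplicate, 0.5% DMSO final. After 7 days at 37 °C, intracellular rcDNA was read by bDNA. EC50 from a 4-parameter fit vs DMSO wells; mean of ≥2 experiments.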

[6] = Aqueous solubility of compound at pH 7.4; assay type: physicochemical; conditions: buffer
Procedure, shortened: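 A 10 mM DMSO stock was diluted into PBS pH 7.4 to 200 μM compound, 2% DMSO final, and shaken 18–24 h at 22 °C. Samples were filtered by centrifugation and the filtrate quantified by UPLC-UV/MS against a standard curve of 4–200 μM in DMSO.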

[7] = tested on: Hepatitis B virus; test: Antiviral activity against HBV infected in NOD.CB17-Prkdc-scid/J hydrodynamic injection mouse model expressing HBV genotype D assessed as log reduction in HBV DNA at 3 mg/kg,po QD for 7 days by qPCR method relative to control; assay type: functional; conditions: time 7 day; procedure, shortened: as §2
[8] = tested on: Hepatitis B virus; test: Antiviral activity against HBV infected in NOD.CB17-Prkdc-scid/J hydrodynamic injection mouse model expressing HBV genotype D assessed as log reduction in HBV DNA at 10 mg/kg,po QD for 7 days by qPCR method relative to control; assay type: functional; conditions: time 7 day; procedure, shortened: as §2
[9] = in vitro; conditions: human, liver microsomes
[10] = in vitro; conditions: CD-1, mouse, liver microsomes
[11] = Metabolic stability in human liver microsomes assessed as half life at 0.3 uM and measured upto 1 hrs; assay type: ADME, Microsome
Procedure, shortened: (§3)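 Compound at 0.3 μM final was incubated with human or mouse liver microsomes at 0.5 mg/mL in 100 mM potassium phosphate pH 7.4 with 1 mM NADPH at 37 °C. T1/2 = ln(2)/k. CLint = (0.693/t1/2)/0.5 mg/mL microsomal protein.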

[12] = Metabolic stability in CD-1 mouse liver microsomes assessed as half life at 0.3 uM and measured upto 1 hrs; assay type: ADME, Microsome; procedure, shortened: as §3
[13] = Metabolic stability in human liver microsomes assessed as parent compound remaining at 0.3 uM and measured after 1 hrs; assay type: ADME, Microsome; conditions: read-out: Stability
[14] = Metabolic stability in CD-1 mouse liver microsomes assessed as parent compound remaining at 0.3 uM and measured after 1 hrs; assay type: ADME, Microsome; conditions: read-out: Stability
[15] = tested on: Hepatitis B virus; test: Antiviral activity against HBV infected in NOD.CB17-Prkdc-scid/J hydrodynamic injection mouse model expressing HBV genotype D assessed as log reduction in HBV DNA at 3 mg/kg,po BID for 7 days by qPCR method relative to control; assay type: functional; conditions: time 7 day; procedure, shortened: as §2
[16] = tested on: Hepatitis B virus; test: Antiviral activity against HBV infected in NOD.CB17-Prkdc-scid/J hydrodynamic injection mouse model expressing HBV genotype D assessed as log reduction in HBV DNA at 10 mg/kg,po BID for 7 days by qPCR method relative to control; assay type: functional; conditions: time 7 day; procedure, shortened: as §2
[17] = tested on: Hepatitis B virus; test: Antiviral activity against HBV infected in NOD.CB17-Prkdc-scid/J hydrodynamic injection mouse model expressing HBV genotype D assessed as log reduction in HBV DNA at 30 mg/kg,po BID for 7 days by qPCR method relative to control; assay type: functional; conditions: time 7 day; procedure, shortened: as §2
[18] = Cytotoxicity against human HepDE19 cells assessed as reduction in cell viability upto 25 uM; assay type: toxicity, cell-based; conditions: hepde19, 25 µM
Procedure, shortened: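 Run on HepDE19 replicate plates seeded at 5,000 cells/well after tetracycline removal. Cells were exposed to compound for 4 days at 37 °C, 5% CO2. Viability was read as intracellular ATP by CellTiter-Glo luminescence, expressed as % of DMSO controls. CC50 came from a 4-parameter curve fit, as the mean of ≥2 experiments.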

[19] = tested on: Hepatitis B virus; test: Antiviral activity against HBV infected in NOD.CB17-Prkdc-scid/J hydrodynamic injection mouse model expressing HBV genotype D assessed as log reduction in HBV DNA at 100 mg/kg,po QD for 7 days by qPCR method relative to control; assay type: functional; conditions: time 7 day

SMILES: Cn1cc2c(c1C(=O)Nc1ccc(F)c(Cl)c1)CC[C@@H]2NC(=O)OCc1c[nH]nn1
- AUC [1]: 60.6 µg·h/mL
- Cmax [2]: 4.53 µg/mL
- half-life [3]: 5.8 h
- log(activity) [4]: 2
- EC50 [5]: 0.057 µM
- solubility [6]: 10 µM (≈ 4.33 µg/mL)
- log(activity) [7]: 0.8
- log(activity) [8]: 1.5
- microsomal CLint at 1 h, 0.3 µM [9]: 7.9 µL/min/mg
- microsomal CLint at 1 h, 0.3 µM [10]: 21.6 µL/min/mg

SMILES: O=C(NCc1cnc(C(F)(F)F)s1)c1ccc2c(c1)NC(=O)c1ccccc1S2(=O)=O [VEBICORVIR]
- EC50 [5]: 0.25 µM

SMILES: Cn1cnc(COC(=O)N[C@H]2CCc3c2cn(C)c3C(=O)Nc2ccc(F)c(Cl)c2)n1
- half-life at 0.3 µM [11]: 4.27 h
- half-life at 0.3 µM [12]: 1.9 h
- remaining at 1 h, 0.3 µM [13]: 87%
- remaining at 1 h, 0.3 µM [14]: 81%
- AUC [1]: 46.7 µg·h/mL
- Cmax [2]: 4.27 µg/mL
- half-life [3]: 2.6 h
- log(activity) [15]: 0.8
- log(activity) [16]: 1.9
- log(activity) [17]: 2.5
- log(activity) [4]: 1.8
- EC50 [5]: 0.052 µM
- solubility [6]: 24 µM (≈ 10.7 µg/mL)
- Activity [18]: Non-Toxic
- microsomal CLint at 1 h, 0.3 µM [9]: 5.4 µL/min/mg
- microsomal CLint at 1 h, 0.3 µM [10]: 12.2 µL/min/mg

SMILES: Cc1c2c(c(C(=O)Nc3ccc(F)c(Cl)c3)n1C)CC[C@@H]2NC(=O)OCc1ncn(C)n1
- EC50 [5]: 0.114 µM
- solubility [6]: 5 µM (≈ 2.3 µg/mL)
- microsomal CLint at 1 h, 0.3 µM [9]: 12.7 µL/min/mg
- microsomal CLint at 1 h, 0.3 µM [10]: 52.8 µL/min/mg

SMILES: COC(=O)C1=C(CN2CCOC[C@H]2C(=O)O)NC(c2nccs2)=N[C@H]1c1ccc(F)cc1Br
- EC50 [5]: 0.05 µM

SMILES: Cn1cc2c(c1C(=O)Nc1ccc(F)c(Cl)c1)CC[C@@H]2NC(=O)OCc1nc[nH]n1
- AUC [1]: 40.7 µg·h/mL
- Cmax [2]: 3.86 µg/mL
- half-life [3]: 4.8 h
- EC50 [5]: 0.05 µM
- solubility [6]: 23 µM (≈ 9.96 µg/mL)
- log(activity) [8]: 0.6
- microsomal CLint at 1 h, 0.3 µM [9]: 4.1 µL/min/mg
- microsomal CLint at 1 h, 0.3 µM [10]: 12.3 µL/min/mg

SMILES: Cn1cnc(COC(=O)N[C@H]2CCc3c(C(=O)Nc4ccc(F)c(Cl)c4)ccc(F)c32)n1
- half-life at 0.3 µM [11]: 3.22 h
- half-life at 0.3 µM [12]: 1.23 h
- remaining at 1 h, 0.3 µM [13]: 83%
- remaining at 1 h, 0.3 µM [14]: 56%
- AUC [1]: 9.87 µg·h/mL
- Cmax [2]: 1.61 µg/mL
- half-life [3]: 2.5 h
- log(activity) [16]: 0.6
- log(activity) [17]: 2.1
- log(activity) [19]: 1
- EC50 [5]: 0.077 µM
- microsomal CLint at 1 h, 0.3 µM [9]: 6.2 µL/min/mg
- microsomal CLint at 1 h, 0.3 µM [10]: 20.6 µL/min/mg

SMILES: Cn1cc(COC(=O)N[C@H]2CCc3c2cn(C)c3C(=O)Nc2ccc(F)c(Cl)c2)nn1
- EC50 [5]: 0.052 µM
- solubility [6]: < 4 µM
- microsomal CLint at 1 h, 0.3 µM [9]: 24.4 µL/min/mg
- microsomal CLint at 1 h, 0.3 µM [10]: 38.4 µL/min/mg

SMILES: CCOC(=O)C1=C(CN2CCOCC2)NC(c2nccs2)=NC1c1ccc(F)cc1Br (stereo unspecified)
- EC50 [5]: 0.11 µM

SMILES: Cn1c(Cl)c2c(c1C(=O)Nc1ccc(F)c(Cl)c1)CC[C@@H]2NC(=O)OCc1c[nH]nn1
- AUC [1]: 30.6 µg·h/mL
- Cmax [2]: 2.51 µg/mL
- half-life [3]: 3.5 h
- EC50 [5]: 0.014 µM
- solubility [6]: < 4 µM
- microsomal CLint at 1 h, 0.3 µM [9]: 11.2 µL/min/mg
- microsomal CLint at 1 h, 0.3 µM [10]: 20.2 µL/min/mg

SMILES: Cn1c(Cl)c2c(c1C(=O)Nc1ccc(F)c(Cl)c1)CC[C@@H]2NC(=O)OCc1nc[nH]n1
- EC50 [5]: 0.011 µM
- solubility [6]: < 4 µM
- microsomal CLint at 1 h, 0.3 µM [9]: 8.6 µL/min/mg
- microsomal CLint at 1 h, 0.3 µM [10]: 29.7 µL/min/mg

SMILES: Cn1cnc(COC(=O)N[C@H]2CCc3c2c(Cl)n(C)c3C(=O)Nc2ccc(F)c(Cl)c2)n1
- EC50 [5]: 0.013 µM
- solubility [6]: 5 µM (≈ 2.41 µg/mL)
- microsomal CLint at 1 h, 0.3 µM [9]: 8.8 µL/min/mg
- microsomal CLint at 1 h, 0.3 µM [10]: 33.8 µL/min/mg

SMILES: C[C@H](NS(=O)(=O)c1cc(C(=O)Nc2ccc(F)c(C#N)c2)n(C)c1)C(F)(F)F [BERSACAPAVIR]
- EC50 [5]: 0.045 µM

SMILES: Cn1cnc(COC(=O)N[C@@H]2CCc3c2cn(C)c3C(=O)Nc2ccc(F)c(Cl)c2)n1
- EC50 [5]: 3.5 µM
- Activity [18]: Non-Toxic

SMILES: O=C(Nc1cc(F)c(F)c(F)c1)c1ccc(F)c(S(=O)(=O)N2CCC(O)CC2)c1
- EC50 [5]: 0.65 µM

SMILES: Cn1cnc(COC(=O)N[C@H]2CCc3c2c(Br)n(C)c3C(=O)Nc2ccc(F)c(Cl)c2)n1
- EC50 [5]: 0.012 µM
- solubility [6]: < 4 µM
- microsomal CLint at 1 h, 0.3 µM [9]: 8.5 µL/min/mg
- microsomal CLint at 1 h, 0.3 µM [10]: 31.4 µL/min/mg
